≈ marks a conversion by molar mass, not a printed value.
Key:
HeLa = experiment: Cytotoxicity concentration in HeLa cells; assay type: cell-based; settings: human
In short: (§1)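 HeLa monolayers were seeded at (1.0-1.3) × 10^5 cells/well, grown 24 h at 36 °C in 5% CO2 to 60–75% cover, then refed with maintenance medium (1-2% heat-inactivated FCS) containing two-fold serial compound dilutions made from a 200 μg/mL stock in Me2SO/medium, with final Me2SO ≤0.1%. Cells were challenged with 10-100 TCID50 virus, and CPE was read microscopically at 48 and 72 h. MIC50 was the lowest concentration giving ≥50% CPE reduction versus virus control. Cytotoxicity was the lowest concentration causing cell death, a growth change or a morphology change in uninfected cultures.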

Enterovirus [1] = experiment: Lowest concentration to reduce viral effect by 50% or more against Rhinovirus (RV)-2; assay type: functional; in short: as §1
Coxsackievirus [2] = experiment: Lowest concentration to reduce viral effect by 50% or more against coxsackie virus A21; assay type: functional; in short: as §1
Enterovirus [3] = experiment: Ratio of the MIC50 of 6-(4-Nitro-phenoxy)-nicotinonitrile compared to compound obtained in the same test for Rhinovirus (RV)-1A; assay type: functional
In short: (§2)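 Relative activity was calculated as the MIC50 of the positive control 5-cyano-2-(4-nitrophenoxy)pyridine divided by the MIC50 of the test compound. Both were measured in parallel in the same HeLa CPE test (48/72 h microscopic reading) against RV-1A, RV-2 or coxsackievirus A21.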

Coxsackievirus [4] = experiment: Ratio of the MIC50 of 6-(4-Nitro-phenoxy)-nicotinonitrile compared to compound obtained in the same test for coxsackie A21; assay type: functional; in short: as §2
Enterovirus [5] = experiment: Ratio of the MIC50 of 6-(4-Nitro-phenoxy)-nicotinonitrile compared to compound obtained in the same test for Rhinovirus (RV)-2; assay type: functional; in short: as §2
Enterovirus [6] = experiment: Lowest concentration to reduce viral effect by 50% or more against Rhinovirus (RV)-1A; assay type: functional; in short: as §1
Enterovirus [7] = experiment: Compound was evaluated for inhibition of rhinovirus RV-Hanks at a dose of 50 ug/mL by < 50%; assay type: functional
Enterovirus [8] = experiment: Compound was evaluated for inhibition of rhinovirus RV-Hanks 75%; assay type: functional

Compound	Toxicity (HeLa)	MIC50 (Enterovirus [1])	MIC50 (Coxsackievirus [2])	Relative activity (Enterovirus [3])	Relative activity (Coxsackievirus [4])	Relative activity (Enterovirus [5])	MIC50 (Enterovirus [6])	inhibition at 50 µg/mL (Enterovirus [7])	Inhibition (Enterovirus [8])
N#Cc1cccnc1Oc1ccc(Cl)c(Cl)c1	> 189 µM	24 µM (≈ 6.36 µg/mL)	12 µM (≈ 3.18 µg/mL)	0.55	1.1	1.1	47 µM (≈ 12.5 µg/mL)		
N#Cc1cc([N+](=O)[O-])ccc1Oc1cccc(Cl)c1Cl	> 65 µM	0.26 µM (≈ 0.0804 µg/mL)	8.1 µM (≈ 2.5 µg/mL)	25	3.2	50	0.52 µM (≈ 0.161 µg/mL)		
CSc1ccc(Oc2ccc(Cl)c(Cl)c2)nc1	87 µM	9 µM (≈ 2.58 µg/mL)	9 µM (≈ 2.58 µg/mL)	6.5	4.6	5.8	4 µM (≈ 1.14 µg/mL)		
N#Cc1ccnc(Oc2ccc(Cl)c(Cl)c2)c1	> 189 µM	12 µM (≈ 3.18 µg/mL)	12 µM (≈ 3.18 µg/mL)	1.1	1.1	2.2	24 µM (≈ 6.36 µg/mL)		
N#Cc1ccc(Oc2ccc(Cl)cc2)nc1	> 433 µM	54 µM (≈ 12.5 µg/mL)	54 µM (≈ 12.5 µg/mL)	1.9	0.48	2	54 µM (≈ 12.5 µg/mL)		
N#Cc1cc([N+](=O)[O-])ccc1Oc1cccc(C(F)(F)F)c1	41 µM	2 µM (≈ 0.616 µg/mL)	3.9 µM (≈ 1.2 µg/mL)	1.6	5.3	25.9	8.1 µM (≈ 2.5 µg/mL)		
N#Cc1cc([N+](=O)[O-])ccc1Oc1ccccc1Br	> 31 µM	0.94 µM (≈ 0.3 µg/mL)	0.41 µM (≈ 0.131 µg/mL)	12.9	3.3	11.1	1.6 µM (≈ 0.511 µg/mL)		
N#Cc1cc([N+](=O)[O-])ccc1Oc1cccc2ccccc12	> 172 µM	1.1 µM (≈ 0.319 µg/mL)	10.8 µM (≈ 3.14 µg/mL)	6	1.2	11.8	4.3 µM (≈ 1.25 µg/mL)		
Cc1ccc(Oc2ccc(C#N)cn2)cc1	476 µM	30 µM (≈ 6.31 µg/mL)	60 µM (≈ 12.6 µg/mL)	0.43	0.43	1.7	60 µM (≈ 12.6 µg/mL)		
N#Cc1ccc(Oc2ccc(Cl)c(Cl)c2)cc1	24 µM	9.5 µM (≈ 2.51 µg/mL)	2.3 µM (≈ 0.607 µg/mL)	2.7	11.3	2.7	9.5 µM (≈ 2.51 µg/mL)		
N#Cc1cc([N+](=O)[O-])ccc1Oc1ccccc1	> 42 µM	5.4 µM (≈ 1.3 µg/mL)	2.7 µM (≈ 0.649 µg/mL)	3.8	0.96	3.8	5.4 µM (≈ 1.3 µg/mL)		
COc1ccc(Oc2ccc([N+](=O)[O-])cc2C#N)cc1	93 µM	11.6 µM (≈ 3.13 µg/mL)	5.7 µM (≈ 1.54 µg/mL)	0.56	2.2	2.2	46.3 µM (≈ 12.5 µg/mL)		
O=[N+]([O-])c1ccc(Oc2ccc(Cl)c(Cl)c2)cc1	352 µM	22 µM (≈ 6.25 µg/mL)	0.88 µM (≈ 0.25 µg/mL)	5.6	5.9	2.4	4.6 µM (≈ 1.31 µg/mL)	30%	65%
CS(=O)(=O)c1ccc(Oc2ccc(Cl)c(Cl)c2)cc1	158 µM	0.79 µM (≈ 0.251 µg/mL)	4.1 µM (≈ 1.3 µg/mL)	32.8	3.2	32.8	0.79 µM (≈ 0.251 µg/mL)	10%	85%
